Measurements as given in publication PMC8245912 (Acta Pharmaceutica Sinica. B, 2020).
Like-named read-outs stand apart in the source and are kept apart here. Peptide text beside a SMILES is read from it. * marks the point of attachment. Cbz = O=C(OCc1ccccc1)*

Experiments:
A549 (lung cancer) cells = test: CCK-8 antiproliferative assay, A549; assay type: cell-based; conditions: Homo sapiens
[1] = tested on: HCT116 (colon cancer) cells; test: CCK-8 antiproliferative assay, HCT116; assay type: cell-based; conditions: Homo sapiens, HCT-116, read-out: IC50 HCT116
MDM2 = MDM2 (Homo sapiens, UniProt Q00987); test: Western blotting of MDM2 degradation in A549 cells; assay type: cell-based; conditions: for MDM2 degradation (result in words): Western blotting, Fig. 2B
[2] = tested on: MCF-7 (breast cancer) cells; test: CCK-8 antiproliferative assay, MCF-7; assay type: cell-based; conditions: Homo sapiens, MCF7, read-out: IC50 MCF-7
[3] = tested on: HepG2 (liver cancer) cells; test: CCK-8 antiproliferative assay, HepG2; assay type: cell-based; conditions: Homo sapiens, HepG2, read-out: IC50 HepG2
MDM2‒P53 = MDM2‒P53 (Homo sapiens, UniProt Q00987); test: fluorescence polarization; assay type: binding; conditions: for Ki: MDM2‒P53 Ki, FP binding assay, Table 1
P53 = test: Western blotting of P53 expression in A549 cells; assay type: cell-based, human
HCT116 (P53+) cells = test: CCK-8 assay, P53-wild HCT116; assay type: cell-based; conditions: Homo sapiens, HCT-116, read-out: IC50 HCT116 (P53+)
HCT116 (P53‒) cells = test: CCK-8 assay, P53-deleted HCT116; assay type: cell-based; conditions: Homo sapiens, HCT-116, read-out: IC50 HCT116 (P53‒)
Caco-2 cells = assay type: in vitro ADME
A549 cells = test: apoptosis assay, flow cytometry with Annexin V/PI double staining; assay type: cell-based, human; conditions: for apoptosis: 5.0 μmol/L, 24 h treatment
A549 xenograft = test: in vivo A549 xenograft assay; design: species or system mouse; conditions: A549 xenograft nude mice, intraperitoneal 20 mg/kg twice-daily, 21 days
How it was run: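 Female BALB/c nude mice (6–7 weeks, 18–20 g) received 5.0 × 10^6 A549 cells subcutaneously in the flank. At mean tumour volume 100 mm3 they were randomised, 5 per group. Intraperitoneal dosing ran twice daily for 21 days; vehicle was normal saline. Calipers measured tumours every three days: V = A×B²/2, TGI = (1 − Vtreat/Vcontrol) × 100. Analysis used mean ± SEM and one-way ANOVA.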

[4] = A549, 72 h, read-out: IC50 A549

Row | IC50 (A549 (lung cancer) cells; [4]) [µM] | IC50 [1] [µM] | IC50 [2] [µM] | IC50 [3] [µM] | Ki (MDM2‒P53) [µM] | SMILES | MDM2 degradation (result in words) (MDM2) | further results
1 | 2.1 ± 0.1 | 2.5 ± 1 | 2.1 | 1.5 ± 0.05 | 0.65 ± 0.17 | CCOc1cc(C(C)(C)C)ccc1C1=N[C@@H](c2ccc(Cl)cc2)[C@@H](c2ccc(Cl)cc2)N1C(=O)N1CCN(C(=O)CCCCCC(=O)N2CCN(C(=O)N3C(c4ccc(C(C)(C)C)cc4OCC)=N[C@@H](c4ccc(Cl)cc4)[C@H]3c3ccc(Cl)cc3)CC2)CC1 (relative stereo) [Compound 10a, 1,7-Bis(4-(2-(4-(tert-butyl)-2-ethoxyphenyl)-cis-4,5-bis(4-chlorophenyl)-4,5-dihydro-1H-imidazole-1-carbonyl)piperazin-1-yl) heptane-1,7-dione] | no degradation | 
2 | 6.3 ± 1.2 | 5.7 ± 1.3 | 6.3 ± 1.1 | 3.8 | 1.6 ± 0.96 | CCOc1cc(C(C)(C)C)ccc1C1=N[C@@H](c2ccc(Cl)cc2)[C@@H](c2ccc(Cl)cc2)N1C(=O)N1CCN(C(=O)CCCCCCCC(=O)N2CCN(C(=O)N3C(c4ccc(C(C)(C)C)cc4OCC)=N[C@@H](c4ccc(Cl)cc4)[C@H]3c3ccc(Cl)cc3)CC2)CC1 (relative stereo) [Compound 10b, 1,9-Bis(4-(2-(4-(tert-butyl)-2-ethoxyphenyl)-cis-4,5-bis(4-chlorophenyl)-4,5-dihydro-1H-imidazole-1-carbonyl)piperazin-1-yl) nonane-1,9-dione] |  | 
3 | 6.6 ± 1 | 3.9 ± 0.7 | 7.4 ± 0.51 | 4.6 ± 0.8 | 1.5 ± 0.82 | CCOc1cc(C(C)(C)C)ccc1C1=N[C@@H](c2ccc(Cl)cc2)[C@@H](c2ccc(Cl)cc2)N1C(=O)N1CCN(C(=O)COCCOCC(=O)N2CCN(C(=O)N3C(c4ccc(C(C)(C)C)cc4OCC)=N[C@@H](c4ccc(Cl)cc4)[C@H]3c3ccc(Cl)cc3)CC2)CC1 (relative stereo) [Compound 10e, 2,2′-(Ethane-1,2-diylbis(oxy)) bis(1-(4-(2-(4-(tert-butyl)-2-ethoxyphenyl)-cis-4,5-bis(4-chlorophenyl)-4,5-dihydro-1H-imidazole-1-carbonyl)piperazin-1-yl)ethan-1-one)] |  | 
4 | 1.3 | 1.3 ± 0.1 | 4.7 ± 0.81 | 1.2 ± 0.2 | 0.22 ± 0.07 | CCOc1cc(C(C)(C)C)ccc1C1=N[C@@H](c2ccc(Cl)cc2)[C@@H](c2ccc(Cl)cc2)N1C(=O)N1CCN(C(=O)COCCOCCOCC(=O)N2CCN(C(=O)N3C(c4ccc(C(C)(C)C)cc4OCC)=N[C@@H](c4ccc(Cl)cc4)[C@H]3c3ccc(Cl)cc3)CC2)CC1 (relative stereo) [Compound 10f, 2,2′-((Oxybis(ethane-2,1-diyl))bis(oxy))bis(1-(4-(2-(4-(tert-butyl)-2-ethoxyphenyl)-cis-4,5-bis(4-chlorophenyl)-4,5-dihydro-1H-imidazole-1-carbonyl)piperazin-1-yl)ethan-1-one)] | dose-dependently induced MDM2 protein cleavage | P53 protein expression (result in words) (P53): increased the P53 protein expression

Further lines, the compound ahead of its results:

Row | SMILES | IC50 (A549 (lung cancer) cells; [4]) [µM] | IC50 [1] [µM] | IC50 [2] [µM] | IC50 [3] [µM] | Ki (MDM2‒P53) [µM] | MDM2 degradation (result in words) (MDM2) | further results
5 | CCOc1cc(C(C)(C)C)ccc1C1=N[C@@H](c2ccc(Cl)cc2)[C@@H](c2ccc(Cl)cc2)N1C(=O)N1CCN(CC(=O)NCCOCCOCCOCCNC(=O)CN2CCN(C(=O)N3C(c4ccc(C(C)(C)C)cc4OCC)=N[C@@H](c4ccc(Cl)cc4)[C@H]3c3ccc(Cl)cc3)CC2=O)C(=O)C1 (relative stereo) [Compound 11a, N,N′-(((Oxybis(ethane-2,1-diyl))bis(oxy))bis(ethane-2,1-diyl))bis(2-(4-(2-(4-(tert-butyl)-2-ethoxyphenyl)-cis-4,5-bis(4-chlorophenyl)-4,5-dihydro-1H-imidazole-1-carbonyl)-2-oxopiperazin-1-yl)acetamide)] | 1 ± 0.1 | 1.9 ± 0.11 | 2.9 ± 0.6 | 3.3 ± 0.31 |  | dose-dependently induced MDM2 protein cleavage | IC50 (A549 (lung cancer) cells; A549, read-out: IC50 A549): 1.4 ± 0.31 µM; P53 protein expression (result in words) (P53): increased the P53 protein expression; MDM2 degradation (MDM2; 2 μmol/L, 24 h): > 95%; MDM2 degradation rescue by proteasome inhibitor MG132 (result in words) (MDM2; Fig. 4F): MG132 blocked the MDM2 degradation; time at which depletion of MDM2 was observed (MDM2; time course degradation, Fig. 4D): ≤ 2 h; IC50 (HCT116 (P53+) cells): 1.9 ± 0.67 µM; IC50 (HCT116 (P53‒) cells): > 50 µM; cellular permeability (result in words) (Caco-2 cells): low permeability; apoptosis in combination with MG132 (A549 cells; A549 cells, 5.0 μmol/L compound + MG132 0.2 μmol/L): 15.81%; apoptosis (A549 cells; A549 cells): 23.49%; fold more potent MDM2‒P53 competitive binding than positive control 1 (MDM2‒P53; ratio of Ki vs compound 1): ~1.5 fold
6 | CCOc1cc(C(C)(C)C)ccc1C1=N[C@@H](c2ccc(Cl)cc2)[C@@H](c2ccc(Cl)cc2)N1C(=O)N1CCN(CC(=O)NCCOCCOCCNC(=O)CN2CCN(C(=O)N3C(c4ccc(C(C)(C)C)cc4OCC)=N[C@@H](c4ccc(Cl)cc4)[C@H]3c3ccc(Cl)cc3)CC2=O)C(=O)C1 (relative stereo) [Compound 11b, N,N′-((Ethane-1,2-diylbis(oxy))bis(ethane-2,1-diyl))bis(2-(4-(2-(4-(tert-butyl)-2-ethoxyphenyl)-cis-4,5-bis(4-chlorophenyl)-4,5-dihydro-1H-imidazole-1-carbonyl)-2-oxopiperazin-1-yl)acetamide)] | 6.6 ± 1 | 3.9 ± 1.6 | 4.9 ± 0.2 | 7.3 ± 0.52 | 1.8 ± 0.94 |  | 
7 | CCOc1cc(C(C)(C)C)ccc1C1=N[C@@H](c2ccc(Cl)cc2)[C@@H](c2ccc(Cl)cc2)N1C(=O)N1CCN(CC(=O)NCCOCCNC(=O)CN2CCN(C(=O)N3C(c4ccc(C(C)(C)C)cc4OCC)=N[C@@H](c4ccc(Cl)cc4)[C@H]3c3ccc(Cl)cc3)CC2=O)C(=O)C1 (relative stereo) [Compound 11c, N,N′-(Oxybis(ethane-2,1-diyl))bis(2-(4-(2-(4-(tert-butyl)-2-ethoxyphenyl)-cis-4,5-bis(4-chlorophenyl)-4,5-dihydro-1H-imidazole-1-carbonyl)-2-oxopiperazin-1-yl)acetamide)] | 9.3 ± 1.7 | 7.4 ± 2.1 | 14 ± 3.7 | 12 ± 3.7 | 12 ± 1.9 |  | 
8 | COc1ccc(C2=N[C@@H](c3ccc(Cl)cc3)[C@@H](c3ccc(Cl)cc3)N2C(=O)N2CCNC(=O)C2)c(OC(C)C)c1 [Compound 1, Nutlin-3, reference compound] | 7.9 ± 1.3 | 5 ± 0.9 | 9.7 ± 1 | 8.9 ± 1 |  | did not induce the degradation of MDM2 | IC50 (A549 (lung cancer) cells; A549, read-out: IC50 A549): 9.9 ± 1.3 µM; IC50 (HCT116 (P53‒) cells): 19 ± 0.91 µM; apoptosis (A549 cells; A549 cells): 10.94%; tumor growth inhibition (TGI) (A549 xenograft): 47.8%
9 | CC(C)C[C@@H](C=O)NC(=O)[C@H](CC(C)C)NC(=O)[C@H](CC(C)C)NC(=O)OCc1ccccc1 [MG132, reference compound] (Cbz-Leu-Leu-Leu-aldehyde) |  |  |  |  |  |  | toxic effect on A549 cells (result in words) (A549 cells; 0.2 μmol/L, incubation for 24 h): no toxic effect
